Assay outcomes deposited in PubChem by several laboratories.
Calb FLC = C. albicans growth inhibition with fluconazole, primary screen, CaCi-2 strain, Alamar Blue fluorescence | C. albicans CaCi-2 (fluconazole-resistant clinical isolate) + fluconazole, 48 h | growth inhibition, % (concentration not given with the values) | 300,000 tested, 0.57% active;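 active = growth inhibition above about 58% in most replicates, limit read from the data, passing the limit was not always enough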;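 note: all wells also contain fluconazole at 8 µg/ml as a sub-toxic cotreatment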
CSC inhib = cancer stem cell viability inhibitors, primary screen, luminescence. 300,000 tested, 1.1% active. cancer stem cell-like cells viability. inhibition, % at 7.5 µM. AID 2717, 2010; in the data active = inhibition above about 75%; tested in HMLE shEcad cells
Beta apoptosis = inhibitors of cytokine-induced beta cell apoptosis, primary screen, luminescence. AID 435005, 2010. INS-1E cytokine-induced death, ATP luminescence, 48 h; percent of positive-control rescue, neutral wells zero. 300,000 tested, 0.8% active. protection from apoptosis, % (concentration not given with the values);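 active = Every replicate reaches about 75%, or at least half do and their mean reaches it too, limit read from the data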;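 note: higher means more ATP so stronger rescue from cytokine killing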
Mdm2 MdmX PPI = inhibitors of human Mdm2-MdmX association, primary screen, cell-based, luminescence, split luciferase, SaOS-2, uHTS | Protein Mdm4 (Homo sapiens) + E3 ubiquitin-protein ligase Mdm2 (Homo sapiens), … | SaOS-2 split-luciferase Mdm2/MdmX complementation | inhibition, % at 8 µM | 330,000 tested, 3% active;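 active = inhibition of at least 50% at 8 µM in the primary screen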
SKKanGAS inh = S. pyogenes SKKanGAS growth inhibitors in kanamycin, primary screen, streptokinase expression inhibitor project, SKKanGAS strain, BacTiter-Glo luminescence; 6 h; 300,000 tested, 1.3% active; inhibition, % at 7.5 µM;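 active = mean replicate score, as percent of positive control median, at least 50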;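 note: strain carries kanamycin resistance gene driven by streptokinase promoter and grows in 40 µg/ml kanamycin; loss of luminescence reflects streptokinase promoter inhibition or plain growth inhibition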
T cruzi inh = inhibitors of intracellular T. cruzi growth, primary screen, luminescence, NIH3T3 host cells | T. cruzi beta-gal in NIH3T3, 90 h | inhibition, % (concentration not given with the values) | 300,000 tested, 1.4% active | AID 1885, 2009;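 active = mean inhibition across valid replicates above about 55%, limit read from the data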;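 note: signal also drops with host cell toxicity which is not excluded here; higher percent means less beta-gal luminescence so fewer parasites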
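Read-out: Parasite load inhibition, % | Test system: Mouse NIH/3T3 fibroblasts infected with β-gal-expressing T. cruzi Tulahuen C4 | Amount: 5,000 cells/well | Medium: DMEM, 2% fetal bovine serum | Signal: GalScreen β-gal luminescence, detergent lysis, 60 min | Timing: 3 h attach, ≥90 h co-culture | Also added: Tulahuen C4 trypomastigotes, 5000/well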
Mdm2-MdmX conf = Mdm2-MdmX complex disruptors, retested hits, confirmation, luminescence, single concentration; 10,000 tested, 55% active; AID 489028, 2010; inhibition, % at 8 µM; Mdm2-MdmX binding, luminescent assay; shares compounds with Mdm2 MdmX PPI; in the data active = inhibition above about 40%
FLuc counter = full-length luciferase signal inhibition, confirmation, counter-screen for Mdm2/MdmX interaction inhibitor project, cell-based, single concentration, SaOS-2; shares compounds with Mdm2 MdmX PPI; SaOS-2 full-length luciferase counterscreen, luminescence; inhibition, % at 8 µM; 6,200 tested, 77% active; AID 504607, 2011;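 active = mean inhibition at 8 µM reaching about 37%, which flags the compound as non-specific, limit read from the data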;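 note: p53-null SaOS-2 cells with luciferase driven by a doxycycline-inducible promoter; compound on cells about two nights before reading with doxycycline added after day one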
Of the large screens only hits and unclear results are named; the others gave an inactive call (follow-up assays come after a bar, where shown). Hits are enriched below; roughly 5.7% of the tested compounds scored in any of these assays.

CC[N+]1=C(C)C(C)(C)c2cc(C)ccc21	CSC inhib inconclusive, Beta apoptosis 101, Mdm2 MdmX PPI 81, T cruzi inh 57 | Mdm2-MdmX conf 62 | FLuc counter inactive
COC(=O)[C@@]12CCCN1[C@H](c1ccc(-c3ccc(OC)cc3)cc1)[C@@H]1C(=O)N(C)C(=O)[C@@H]12	none
O=C(NC(Cc1c[nH]c2ccccc12)C(=O)Nc1ccc(F)c([N+](=O)[O-])c1)c1cccs1 (stereo not drawn)	Mdm2 MdmX PPI 96.4 | Mdm2-MdmX conf 86.9 | FLuc counter inactive
Cc1nn(-c2ccccc2)c(N2CCCC2)c1/C=N/Nc1ccc(S(=O)(=O)Nc2ccccc2)cc1[N+](=O)[O-]	CSC inhib inconclusive
COc1ccc(CCNC(=O)c2cc(-c3cc(Cl)cc(Cl)c3)oc2C)cc1	none
CCCCC(=O)NC(c1ccco1)c1cc(Cl)c2cccnc2c1O (stereo not drawn)	Calb FLC 112, CSC inhib 102, Beta apoptosis 104, Mdm2 MdmX PPI 63, SKKanGAS inh 52, T cruzi inh 63 | Mdm2-MdmX conf 56 | FLuc counter inactive
O=C(COc1ccc([N+](=O)[O-])cc1)NCC(c1cccs1)N1CCOCC1 (stereo not drawn)	none
CNc1nc(N)c([N+](=O)[O-])c(Nc2ccccc2OC)n1	Mdm2 MdmX PPI 65 (no result: CSC inhib, Beta apoptosis) | Mdm2-MdmX conf inactive | FLuc counter 71
CC(C)(C)c1ccc(/C=N/Nc2cccc(C(=O)O)c2)cc1	Mdm2 MdmX PPI 69.8 | Mdm2-MdmX conf 61.5 | FLuc counter 115.9
Cc1ccc(NC(=O)CC(C)c2ccccc2)cc1S(=O)(=O)N1CCOCC1 (stereo not drawn)	none (no result: Calb FLC, SKKanGAS inh, T cruzi inh)
CCCCC(=O)NC(c1ccccc1)c1ccc2cccnc2c1O (stereo not drawn)	Calb FLC 89, CSC inhib 110, Beta apoptosis 99, Mdm2 MdmX PPI 72, T cruzi inh 57 | Mdm2-MdmX conf 88 | FLuc counter 50
Cc1ccc(Cn2c(CCNc3nc(-c4ccc(Cl)c([N+](=O)[O-])c4)cs3)nc3cc(Cl)c(Cl)cc32)cc1	Mdm2 MdmX PPI 92.9 | Mdm2-MdmX conf inactive
O=c1[nH]c2ccc(Cl)cc2c(-c2ccccc2)c1SC(=S)N1CCOCC1	Mdm2 MdmX PPI 52.7, SKKanGAS inh 84.0 | Mdm2-MdmX conf 51.5 | FLuc counter 44.8
Cc1cc(C)c2c3c(sc2n1)C(c1cccc(F)c1)C(C#N)=C(N)O3 (stereo not drawn)	Mdm2 MdmX PPI 79.5, T cruzi inh 71.9 | Mdm2-MdmX conf inactive
Cn1c(/C=C/c2cccc([N+](=O)[O-])c2)c([N+](=O)[O-])c(=O)n(C)c1=O	Calb FLC 94.3, Mdm2 MdmX PPI 84.0 | Mdm2-MdmX conf 52.2 | FLuc counter 42.9
Cn1c2ccccc2c(=O)c2cc(NCCCN3CCOCC3)ccc21	none (no result: Calb FLC, SKKanGAS inh, T cruzi inh)
Cc1c(NC(=O)C(C)OC(=O)CCc2ccccc2)c(=O)n(-c2ccccc2)n1C (stereo not drawn)	none
c1ccc(-c2noc(CC3CCCCC3)n2)nc1	none
CSc1nccc(-c2nn(-c3ccc(C)cc3)ccc2=O)n1	Mdm2 MdmX PPI 51 | Mdm2-MdmX conf 73 | FLuc counter 59
COc1cccc2c1C(=O)c1c(O)c3c(c(O)c1C2=O)C[C@@](O)(C(=O)CO)C[C@@H]3O[C@H]1C[C@H](N)[C@H](O)[C@H](C)O1	Mdm2 MdmX PPI 99.0, SKKanGAS inh 107.2 (no result: Calb FLC) | Mdm2-MdmX conf 99.2 | FLuc counter inactive
CC(C)[C@H](CO)N(Cc1cccc(F)c1)c1nc(Nc2cccc(Cl)c2)c2ncn(C(C)C)c2n1	Mdm2 MdmX PPI 54.9 | Mdm2-MdmX conf inactive
CCCC(=O)N(Cc1cc(=O)[nH]c2ccccc12)c1cccc(C)c1	none
C=CC[C@@H](CC(=O)N(CCO)Cc1ccccc1)C(=O)N[C@@H](COC(=O)[C@@H](CC=C)Cc1ccc(F)cc1)Cc1ccccc1	Mdm2 MdmX PPI 63 (no result: Calb FLC, CSC inhib, SKKanGAS inh, T cruzi inh) | Mdm2-MdmX conf inactive
O=C(CN(C(=O)c1csnn1)c1cccc2c1CCCC2)NCc1ccccc1	none
COc1ccc(NC(=O)c2cc(C)no2)cc1Cl	none (no result: CSC inhib)
